Laboratory results: ChEMBL document CHEMBL4038281, “Competitive protein tyrosine phosphatase 1B (PTP1B) inhibitors, prenylated caged xanthones from Garcinia hanburyi and their inhibitory mechanism” (Bioorg Med Chem, 2017)
Activity calls are given as the source filed them. The calls are words filed in the database; no cut-off is given here.

Experiments:
[1] = target: T1, Tyrosine-protein phosphatase non-receptor type 1 (Homo sapiens) (UniProt P18031); experiment: Inhibition of recombinant human PTP1B (1 to 322 residues) expressed in Escherichia coli using pNPP as substrate incubated for 10 mins measured for 30 mins by spectrometric analysis
T1 sequence (whole entry): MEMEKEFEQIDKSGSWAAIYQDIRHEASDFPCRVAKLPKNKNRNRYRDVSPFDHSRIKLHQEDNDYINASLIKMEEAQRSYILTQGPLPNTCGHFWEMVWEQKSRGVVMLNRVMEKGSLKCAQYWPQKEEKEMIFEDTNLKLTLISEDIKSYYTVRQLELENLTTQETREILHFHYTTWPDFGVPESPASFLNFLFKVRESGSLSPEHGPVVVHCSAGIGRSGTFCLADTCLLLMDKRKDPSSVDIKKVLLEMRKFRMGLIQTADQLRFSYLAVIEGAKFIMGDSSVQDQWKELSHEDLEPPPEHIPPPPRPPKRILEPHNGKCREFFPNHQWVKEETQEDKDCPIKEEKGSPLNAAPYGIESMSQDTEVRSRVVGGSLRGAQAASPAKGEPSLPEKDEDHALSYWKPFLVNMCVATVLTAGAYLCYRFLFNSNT
In short: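 Enzyme (1 mg/mL stock) was mixed with sample in DMSO and 4 mM pNPP stock in 25 mM Tris-HCl pH 7.5, 1 mM EDTA, 2 mM b-mercaptoethanol and 1 mM DTT.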

[2] = target: T1, Tyrosine-protein phosphatase non-receptor type 1 (Homo sapiens); details: 457.3 to 1829.3 uM
[3] = target: T1, Tyrosine-protein phosphatase non-receptor type 1 (Homo sapiens); details: 11.7 to 47.1 uM
[4] = target: T1, Tyrosine-protein phosphatase non-receptor type 1 (Homo sapiens); experiment: Competitive inhibition of recombinant human PTP1B (1 to 322 residues) expressed in Escherichia coli at 52.6 to 210.6 uM using pNPP as substrate by Line-weaver burk plot method
In short: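 PTP1B activity was followed by pNPP hydrolysis at 405 nm in 25 mM Tris-HCl pH 7.5 with 1 mM EDTA, 2 mM b-mercaptoethanol and 1 mM DTT, at 37 °C, with compound added in DMSO. Initial velocities were taken across substrate and inhibitor concentrations. Km and Vmax came from Lineweaver-Burk plots, with Dixon plots also used, and the Kik/Kiv ratio was calculated after Yang et al.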

[5] = target: T1, Tyrosine-protein phosphatase non-receptor type 1 (Homo sapiens); experiment: Competitive inhibition of recombinant human PTP1B (1 to 322 residues) expressed in Escherichia coli at 99.4 to 397.8 uM using pNPP as substrate by Line-weaver burk plot method
In short: (§1)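 Kinetics with pNPP substrate in 25 mM Tris-HCl (pH 7.5), 1 mM EDTA, 2 mM b-mercaptoethanol, 1 mM DTT, 37 °C. Initial velocities were recorded at several substrate and inhibitor concentrations and read at 405 nm. Vmax and Km came from Lineweaver-Burk plots, and the Kik/Kiv ratio was calculated per Yang et al.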

[6] = target: T1, Tyrosine-protein phosphatase non-receptor type 1 (Homo sapiens); experiment: Competitive inhibition of recombinant human PTP1B (1 to 322 residues) expressed in Escherichia coli at 11.8 to 47.2 uM using pNPP as substrate by Line-weaver burk plot method; in short: as §1
[7] = target: T1, Tyrosine-protein phosphatase non-receptor type 1 (Homo sapiens); details: 12.4 to 49.6 uM
[8] = target: T1, Tyrosine-protein phosphatase non-receptor type 1 (Homo sapiens); details: 0.47 uM
[9] = target: T1, Tyrosine-protein phosphatase non-receptor type 1 (Homo sapiens); details: 49.5 to 198.1 uM

## CC(C)=CCc1c2c(c(O)c3c1O[C@]14C(=C[C@@H]5C[C@H]1C(C)(C)O[C@@]4(/C=C(/C)CO)C5=O)C3=O)C=CC(C)(C)O2
[1]
  inhibition: Dose-dependent effect
[2]
  inhibition: Active

## CO[C@@H]1C2C(=O)c3c(O)c(C/C=C(\C)CCC=C(C)C)c(O)c(CC=C(C)C)c3O[C@@]23[C@H]2C[C@@H]1C(=O)[C@]3(C/C=C(/C)C(=O)O)OC2(C)C (stereo not given in full)
[1]
  inhibition: Dose-dependent effect
[3]
  inhibition: Active

## CO[C@@H]1C2C(=O)c3c(O)c4c(c(CC=C(C)C)c3O[C@@]23[C@H]2C[C@@H]1C(=O)[C@]3(C/C=C(/C)C(=O)O)OC2(C)C)OC(C)(C)C=C4 (stereo not given in full)
[1]
  inhibition: Dose-dependent effect
[4]
  inhibition: Active

## COC1=C2C(=O)c3c(O)c4c(c(CC=C(C)C)c3O[C@@]23[C@H]2C[C@@H]1C(=O)[C@]3(CC=C(C)C)OC2(C)C)O[C@](C)(CCC=C(C)C)C=C4
[1]
  inhibition: Dose-dependent effect
[5]
  inhibition: Active

## CO[C@@H]1C2C(=O)c3c(O)c4c(c(CC=C(C)C)c3O[C@@]23[C@H]2C[C@@H]1C(=O)[C@]3(C/C=C(/C)C(=O)O)OC2(C)C)O[C@](C)(CCC=C(C)C)C=C4 (stereo not given in full)
[1]
  inhibition: Dose-dependent effect
[6]
  inhibition: Active

## CC(C)=CCC[C@]1(C)C=Cc2c(O)c3c(c(CC=C(C)C)c2O1)O[C@]12C(=C[C@@H]4C[C@H]1C(C)(C)O[C@@]2(C/C=C(/C)C(=O)O)C4=O)C3=O
[1]
  inhibition: Dose-dependent effect
[7]
  inhibition: Active
[8]
  TDI: Active

## CC(C)=CCC/C(C)=C/Cc1c(O)c(CC=C(C)C)c2c(c1O)C(=O)C1=C[C@@H]3C[C@H]4C(C)(C)O[C@@](C/C=C(/C)C(=O)O)(C3=O)[C@@]14O2
[1]
  inhibition: Dose-dependent effect
[9]
  inhibition: Active
